Measured values as given in ChEMBL document CHEMBL1153325, “Morpholine containing CB2 selective agonists” (Bioorg Med Chem Lett, 2009).
Activity calls are given as the source filed them. The calls are words filed in the database; no cut-off is given here.

Legend:
[1] = target: T1, Cannabinoid receptor 2 (Homo sapiens, UniProt P34972); assay: Agonist activity at human CB2 receptor expressed in CHO cells assessed as inhibition of forskolin-induced cAMP release; assay type: functional, cell-based
In short: (§1)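 CHO cells stably expressing human CB2, 5000 cells/well, incubated overnight at 37 °C. Compounds added in stimulation buffer with 1 mM IBMX, 0.25% BSA and forskolin, 30 min at 37 °C. cAMP read after lysis with a commercial kit. 100% is set by forskolin-stimulated cAMP versus the level under 200 nM CP-55940. Efficacy is relative to CP-55940, which is run twice per plate. EC50 from a four-parameter logistic fit. Each compound tested in triplicate, at least three times; mean reported.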

[2] = target: T1, Cannabinoid receptor 2; assay: Agonist activity at human CB2 receptor expressed in CHO cells assessed as inhibition of forskolin-induced cAMP release relative to CP-55940; assay type: functional, cell-based; in short: as §1
[3] = species: Homo sapiens; assay: Selectivity ratio of EC50 for human CB1 receptor to EC50 for human CB2 receptor
In short: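 Inhibition is normalised to 200 nM CP-55940. EC50 from a four-parameter logistic fit. Each compound tested in triplicate, at least three times.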

[4] = target: T1, Cannabinoid receptor 2; assay: Displacement of [3H]CP-55940 form human CB2 receptor transfected in HEK cells at 50 nM; assay type: cell-based; conditions: HEK293
[5] = target: T1, Cannabinoid receptor 2; assay: Displacement of [3H]CP-55940 form human CB2 receptor transfected in HEK cells; assay type: cell-based, HEK293
In short: (§2)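 Compounds tested at 1×10^-5 to 1×10^-10 M. Competition with [³H]-CP55940 or [³H]-Win55212 at 4 nM final. IC50 is 50% inhibition of specific binding, from a four-parameter logistic fit.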

[6] = target: T1, Cannabinoid receptor 2; assay: Displacement of [3H]Win55212 form human CB2 receptor transfected in HEK cells; assay type: cell-based, HEK293; in short: as §2
[7] = system: Mus musculus; assay: Antiinflammatory activity in BALB/c mouse assessed as inhibition of zymosan-induced paw edema at 100 mg/kg, po administered 60 mins before zymosan challenge measured after 3 hrs relative to control; assay type: functional; design: scale not given: the % may be the effect or the level left
In short: (§3)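 Male Balb/c mice, 6–10 weeks old. Compound given orally in 95% PEG400/5% Tween 80 about 60 min before 0.5% zymosan in 0.9% saline, injected dorsal metatarsally into each hind paw. Paw volume measured by water plethysmometry before challenge and 3 h after. Inhibition of swelling is relative to vehicle-dosed mice, six per group.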

[8] = target: T1, Cannabinoid receptor 2; assay: Inverse agonist activity at human CB2 receptor expressed in CHO cells assessed as change in forskolin-induced cAMP release; assay type: functional, cell-based; conditions: filed as inverse agonist; in short: as §1
[9] = system: Mus musculus; assay: Antiinflammatory activity in BALB/c mouse assessed as inhibition of zymosan-induced paw edema at 30 mg/kg, po administered 60 mins before zymosan challenge measured after 3 hrs relative to control; assay type: functional; design: scale not given: the % may be the effect or the level left; in short: as §3

T1 sequence (P34972 whole entry): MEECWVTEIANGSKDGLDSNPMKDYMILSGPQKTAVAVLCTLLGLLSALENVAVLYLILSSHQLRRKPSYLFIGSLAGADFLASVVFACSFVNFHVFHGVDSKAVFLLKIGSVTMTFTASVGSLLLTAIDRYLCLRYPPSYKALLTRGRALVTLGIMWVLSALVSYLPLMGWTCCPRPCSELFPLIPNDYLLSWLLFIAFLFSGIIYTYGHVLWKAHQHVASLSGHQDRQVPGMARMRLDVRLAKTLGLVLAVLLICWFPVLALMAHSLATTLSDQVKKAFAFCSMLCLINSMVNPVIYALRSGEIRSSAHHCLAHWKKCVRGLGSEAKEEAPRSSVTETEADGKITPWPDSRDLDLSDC

| SMILES | EC50 [1] | Efficacy [2] | Ratio EC50 [3] | further results |
| --- | --- | --- | --- | --- |
| Fc1ccc(Nc2ccc(CN3CCO[C@@H](c4ccccc4)C3)cn2)cc1 | 35 nM | 70% |  |  |
| Clc1cccc(Nc2ccc(CN3CCO[C@@H](c4ccccc4)C3)cn2)c1Cl | 1600 nM | 70% | > 10 |  |
| c1ccc(Oc2ccc(CN3CCO[C@@H](c4ccccc4)C3)cc2)cc1 | 15000 nM | 100% |  |  |
| CN(Cc1ccc(-c2ccccc2C(F)(F)F)cc1)CC(O)c1ccccc1 (racemic) | 2 nM | 95% | 120 | Activity [4]: Active |
| c1ccc(Nc2ccc(CN3CCO[C@@H](c4ccccc4)C3)cn2)cc1 | 140 nM | 70% | > 150 |  |
| Cc1ccc(Cl)c(-c2ccc(CN3CCO[C@@H](c4ccccc4)C3)cc2)c1 | 3 nM | 73% | 781 |  |
| Cc1ccc(Nc2ccc(CN3CCO[C@@H](c4ccccc4)C3)cn2)cc1 | 100 nM | 80% | > 200 |  |
| Clc1ccc(Nc2ccc(CN3CCO[C@@H](c4ccccc4)C3)cn2)cc1Cl | 50 nM | 80% | > 400 |  |
| Clc1ccc(Nc2ccc(CN3CCO[C@@H](c4ccccc4)C3)cn2)c(Cl)c1 | 10 nM | 100% | > 2000 | Ki [5]: > 10000 nM; Ki [6]: 2650 nM; Activity [7]: 85% |
| N#Cc1ccccc1-c1ccc(CN2CCO[C@@H](c3ccccc3)C2)cc1 | 3 nM | 56% | 715 |  |
| c1ccc(-c2ccc(Nc3ccc(CN4CCO[C@@H](c5ccccc5)C4)cn3)cc2)cc1 | > 20000 nM |  |  |  |
| FC(F)(F)c1ccccc1-c1ccc(CN2CCCC(c3ccccc3)C2)cc1 (racemic) | 30 nM | 57% | 195 |  |
| Clc1ccc(Nc2ccc(CN3CCO[C@@H](c4ccccc4)C3)cn2)cc1 | 30 nM | 80% | > 670 |  |
| FC(F)(F)c1ccccc1-c1ccc(CN2CCO[C@@H](c3ccccc3)C2)cc1 | 40 nM | 50% | 250 |  |
| Clc1ccccc1Nc1ccc(CN2CCO[C@@H](c3ccccc3)C2)cn1 | 30 nM | 80% | 250 |  |
| FC(F)(F)c1ccccc1-c1ccc(CN2CCO[C@H](c3ccccc3)C2)cc1 |  |  |  | Activity [8]: Inverse agonist |
| O=C(NCC1CCOCC1)c1cnc(Nc2ccc(Cl)cc2Cl)nc1C(F)(F)F [GW842166X] | 350 nM | 90% | > 60 | Ki [5]: > 5000 nM; Ki [6]: > 10000 nM |
| Clc1ccccc1-c1ccc(CN2CCO[C@@H](c3ccccc3)C2)cc1 | 25 nM | 51% | 306 |  |
| FC(F)(F)c1ccccc1-c1ccc(CN2CCOC(c3ccccc3)C2)cc1 (racemic) | 330 nM | 50% | > 60 |  |
| Clc1cccc(-c2ccc(CN3CCO[C@@H](c4ccccc4)C3)cc2)c1Cl | 6 nM | 77% | 960 | Ki [5]: 312 nM; Ki [6]: 104 nM; Activity [9]: 54% |
| COc1ccc(Nc2ccc(CN3CCO[C@@H](c4ccccc4)C3)cn2)cc1 | 65 nM | 90% | > 310 |  |
| CC(C)c1ccc(Nc2ccc(CN3CCO[C@@H](c4ccccc4)C3)cn2)cc1 | > 20000 nM |  |  |  |
| c1ccc(Nc2ccc(CN3CCO[C@@H](c4ccccc4)C3)cc2)cc1 | 615 nM | 60% | > 30 |  |
| Clc1cccc(Nc2ccc(CN3CCO[C@@H](c4ccccc4)C3)cn2)c1 | 200 nM | 80% | > 100 |  |
| CN(C)c1ccc(Nc2ccc(CN3CCO[C@@H](c4ccccc4)C3)cn2)cc1 | > 20000 nM |  |  |  |
